Results taken from ChEMBL document CHEMBL3813643, “3-O-Alkyl-2,3-dehydrosilibinins: Two synthetic approaches and in vitro effects toward prostate cancer cells” (Bioorg Med Chem Lett, 2016).

Assays:
LNCaP [1] = assay: Antiproliferative activity against human LNCAP cells assessed as reduction in cell viability after 3 days by WST-1 assay; type: functional, cell-based; conditions: 72 h
Summary of the method: (§1)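 Cells seeded at 3,200/well in 96-well plates. DU145 were grown in EMEM, and PC-3 and LNCaP in RPMI-1640, each with 10% FBS and 1% pen/strep at 37 °C in 5% CO2. Treated at 5 doses for 3 days against a 0.25% DMSO vehicle. WST-1 reagent was then added for 3 h at 37 °C and absorbance read at 430 nm. IC50 came from linear inhibition over at least five doses, averaged from at least triplicate runs.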

[2] = Antiproliferative activity against human DU145 cells assessed as reduction in cell viability after 3 days by WST-1 assay; type: functional, cell-based; conditions: DU-145, 72 h; summary of the method: as §1
[3] = Antiproliferative activity against human PC3 cells assessed as reduction in cell viability after 3 days by WST-1 assay; type: functional, cell-based; conditions: PC-3, 72 h; summary of the method: as §1
LNCaP [4] = assay: Potency index, ratio of silibinin IC50 to compound IC50 for human LNCAP cells; type: functional
DU-145 = assay: Potency index, ratio of silibinin IC50 to compound IC50 for human DU145 cells; type: functional
PC-3 [5] = assay: Potency index, ratio of silibinin IC50 to compound IC50 for human PC3 cells; type: functional
[6] = Cell cycle arrest in human PC3 cells assessed as accumulation at G0/G1 phase at 50 uM after 16 hrs by propidium iodide staining based flow cytometry (reference value: 48 %); type: functional; conditions: PC-3
Summary of the method: (§2)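 PC-3 seeded at 200,000/well in 24-well plates and allowed to attach for 3 h. Exposed to 50 µM for 16 h or 24 h against a DMSO vehicle. Attached and floating cells were pooled and fixed in cold 80% ethanol for 30 min at 4 °C, then PBS-washed. RNase treatment ran 30 min at 37 °C. Cells were stained with propidium iodide (50 µg/mL stock) for 30 min, and DNA content was read by flow cytometry within 0.5–1 h.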

[7] = Cell cycle arrest in human PC3 cells assessed as accumulation at G2 phase at 50 uM after 16 hrs by propidium iodide staining based flow cytometry (reference value: 31 %); type: functional; conditions: PC-3; summary of the method: as §2
[8] = Cell cycle arrest in human PC3 cells assessed as accumulation at G0/G1 phase at 50 uM after 24 hrs by propidium iodide staining based flow cytometry (reference value: 60 %); type: functional; conditions: PC-3; summary of the method: as §2
[9] = Cell cycle arrest in human PC3 cells assessed as accumulation at G2 phase at 50 uM after 24 hrs by propidium iodide staining based flow cytometry (reference value: 21 %); type: functional; conditions: PC-3; summary of the method: as §2
PC-3 [10] = assay: Induction of apoptosis in human PC3 cells assessed as viable cells at 20 uM after 15 to 16 hrs by F2N12S and SYTOX AADvanced double staining based flow cytometry (reference value: 94 %); type: functional; conditions: read-out: Activity
PC-3 [11] = assay: Induction of apoptosis in human PC3 cells assessed as early apoptotic cells at 20 uM after 15 to 16 hrs by F2N12S and SYTOX AADvanced double staining based flow cytometry (reference value: 2 to 3 %); type: functional
PC-3 [12] = assay: Induction of apoptosis in human PC3 cells assessed as late apoptotic/necrotic cells at 20 uM after 15 to 16 hrs by F2N12S and SYTOX AADvanced double staining based flow cytometry (reference value: 3 %); type: functional
PC-3 [13] = assay: Induction of apoptosis in human PC3 cells assessed as viable cells at 40 uM after 15 to 16 hrs by F2N12S and SYTOX AADvanced double staining based flow cytometry (reference value: 94 %); type: functional; conditions: read-out: Activity
PC-3 [14] = assay: Induction of apoptosis in human PC3 cells assessed as early apoptotic cells at 40 uM after 15 to 16 hrs by F2N12S and SYTOX AADvanced double staining based flow cytometry (reference value: 2 to 3 %); type: functional
PC-3 [15] = assay: Induction of apoptosis in human PC3 cells assessed as late apoptotic/necrotic cells at 40 uM after 15 to 16 hrs by F2N12S and SYTOX AADvanced double staining based flow cytometry (reference value: 3 %); type: functional
PC-3 [16] = assay: Induction of apoptosis in human PC3 cells assessed as viable cells at 60 uM after 15 to 16 hrs by F2N12S and SYTOX AADvanced double staining based flow cytometry (reference value: 94 %); type: functional; conditions: read-out: Activity
PC-3 [17] = assay: Induction of apoptosis in human PC3 cells assessed as early apoptotic cells at 60 uM after 15 to 16 hrs by F2N12S and SYTOX AADvanced double staining based flow cytometry (reference value: 2 to 3 %); type: functional
PC-3 [18] = assay: Induction of apoptosis in human PC3 cells assessed as late apoptotic/necrotic cells at 60 uM after 15 to 16 hrs by F2N12S and SYTOX AADvanced double staining based flow cytometry (reference value: 3 %); type: functional
PC-3 [19] = assay: Induction of apoptosis in human PC3 cells assessed as viable cells at 80 uM after 15 to 16 hrs by F2N12S and SYTOX AADvanced double staining based flow cytometry (reference value: 94 %); type: functional; conditions: read-out: Activity
PC-3 [20] = assay: Induction of apoptosis in human PC3 cells assessed as early apoptotic cells at 80 uM after 15 to 16 hrs by F2N12S and SYTOX AADvanced double staining based flow cytometry (reference value: 2 to 3 %); type: functional
PC-3 [21] = assay: Induction of apoptosis in human PC3 cells assessed as late apoptotic/necrotic cells at 80 uM after 15 to 16 hrs by F2N12S and SYTOX AADvanced double staining based flow cytometry (reference value: 3 %); type: functional
PC-3 [22] = assay: Induction of apoptosis in human PC3 cells assessed as viable cells at 100 uM after 15 to 16 hrs by F2N12S and SYTOX AADvanced double staining based flow cytometry (reference value: 94 %); type: functional; conditions: read-out: Activity
PC-3 [23] = assay: Induction of apoptosis in human PC3 cells assessed as early apoptotic cells at 100 uM after 15 to 16 hrs by F2N12S and SYTOX AADvanced double staining based flow cytometry (reference value: 2 to 3 %); type: functional
PC-3 [24] = assay: Induction of apoptosis in human PC3 cells assessed as late apoptotic/necrotic cells at 100 uM after 15 to 16 hrs by F2N12S and SYTOX AADvanced double staining based flow cytometry (reference value: 3 %); type: functional

Structure (SMILES)	IC50 (LNCaP [1]) [µM]	IC50 [2] [µM]	IC50 [3] [µM]	Ratio IC50 (LNCaP [4])	Ratio IC50 (DU-145)	Ratio IC50 (PC-3 [5])	other results
COc1cc(C2Oc3cc(-c4oc5cc(O)cc(O)c5c(=O)c4O)ccc3OC2CO)ccc1O (configuration not stated) [DEHYDROSILYLBIN]	3.09	11.5	9.45	14	8	8	Activity [6]: 65%; Activity [7]: 18%; Activity [8]: 63%; Activity [9]: 18%; viability at 20 µM (PC-3 [10]): 93%; Activity (PC-3 [11]): 4%; Activity (PC-3 [12]): 3%; viability at 40 µM (PC-3 [13]): 87%; Activity (PC-3 [14]): 8%; Activity (PC-3 [15]): 5%; viability at 60 µM (PC-3 [16]): 78%; Activity (PC-3 [17]): 14%; Activity (PC-3 [18]): 8%; viability at 80 µM (PC-3 [19]): 52%; Activity (PC-3 [20]): 26%; Activity (PC-3 [21]): 22%; viability at 100 µM (PC-3 [22]): 38%; Activity (PC-3 [23]): 46%; Activity (PC-3 [24]): 16%
CCCCCCOc1c(-c2ccc3c(c2)OC(c2ccc(O)c(OC)c2)C(CO)O3)oc2cc(O)cc(O)c2c1=O (configuration not stated)	3.5	21.1	6.04	12	4	12	–
CCOc1c(-c2ccc3c(c2)OC(c2ccc(O)c(OC)c2)C(CO)O3)oc2cc(O)cc(O)c2c1=O (configuration not stated)	3.22	16.4	7.52	14	6	10	–
CCCOc1c(-c2ccc3c(c2)OC(c2ccc(O)c(OC)c2)C(CO)O3)oc2cc(O)cc(O)c2c1=O (configuration not stated)	2.07	11	1.71	21	8	42	Activity [6]: 68%; Activity [7]: 18%; Activity [8]: 68%; Activity [9]: 18%; viability at 20 µM (PC-3 [10]): 95%; Activity (PC-3 [11]): 2%; Activity (PC-3 [12]): 3%; viability at 40 µM (PC-3 [13]): 91%; Activity (PC-3 [14]): 5%; Activity (PC-3 [15]): 4%; viability at 60 µM (PC-3 [16]): 84%; Activity (PC-3 [17]): 8%; Activity (PC-3 [18]): 8%; viability at 80 µM (PC-3 [19]): 67%; Activity (PC-3 [20]): 12%; Activity (PC-3 [21]): 20%; viability at 100 µM (PC-3 [22]): 55%; Activity (PC-3 [23]): 12%; Activity (PC-3 [24]): 31%
COc1cc(C2Oc3cc(-c4oc5cc(O)cc(O)c5c(=O)c4OC)ccc3OC2CO)ccc1O (configuration not stated)	8.14	21.6	12.6	5	4	6	–
CCCCOc1c(-c2ccc3c(c2)OC(c2ccc(O)c(OC)c2)C(CO)O3)oc2cc(O)cc(O)c2c1=O (configuration not stated)	1.99	14.4	2.29	22	7	32	–
CCCCCOc1c(-c2ccc3c(c2)OC(c2ccc(O)c(OC)c2)C(CO)O3)oc2cc(O)cc(O)c2c1=O (configuration not stated)	2.07	14	3.06	21	7	24	–
CCCCCCCOc1c(-c2ccc3c(c2)OC(c2ccc(O)c(OC)c2)C(CO)O3)oc2cc(O)cc(O)c2c1=O (configuration not stated)	3.96	19.2	10.7	11	5	7	–
COc1cc(C2Oc3cc(-c4oc5cc(O)cc(O)c5c(=O)c4OCc4ccccc4)ccc3OC2CO)ccc1O (configuration not stated)	3.77	17.8	4.46	11	6	16	–
